System: PCNA replication foci in NIH3T3 cells
Format: cell-based, murine
Conditions: for foci formation and co-localization with PCNA during S-phase: NIH3T3 cells co-transfected with CFP-PCNA, 24–48 h; for sub-cellular localization: NIH3T3 cells, confocal imaging; for Small foci (CFP-PCNA) / Large foci (CFP-PCNA) / Mid Foci (CFP-PCNA): CFP channel (CFP-PCNA) in cells co-expressing the hEXO1 protein, 50 co-transfected cells; for Small foci (CFP-PCNA): early S-phase foci; for Large foci (CFP-PCNA): late S-phase foci; for Mid Foci (CFP-PCNA): mid S-phase foci; for effect of expression on S-phase distribution: NIH3T3 cells co-expressing CFP-PCNA
In short: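 Murine NIH3T3 cells were kept in DMEM with 10% FBS and penicillin/streptomycin at 37 °C, 10% CO₂. Cells (2*10⁵ per glass-bottom dish) were seeded 24 h before ExGen500 co-transfection with 3 μg total plasmid (CFP-PCNA plus YFP fusion). Confocal imaging at 24–48 h. Co-transfected cells were counted and binned by pattern, e.g. "no foci" (diffuse CFP-PCNA, diffuse nuclear YFP).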

Row | Molecule | foci formation and co-localization with PCNA during S-phase | sub-cellular localization | Small foci (CFP-PCNA) [%] | Large foci (CFP-PCNA) [%] | Mid Foci (CFP-PCNA) [%] | effect of expression on S-phase distribution
1 | hMLH1: fusion protein, CFP or YFP tagged MMR protein (protein, left off: GST, end not stated, kept) MSFVAGVIRRLDETVVNRIAAGEVIQRPANAIKEMIENCLDAKSTSIQVIVKEGGLKLIQIQDNGTGIRKEDLDIVCERFTTSKLQSFEDLASISTYGFRGEALASISHVAHVTITTKTADGKCAYRASYSDGKLKAPPKPCAGNQGTQITVEDLFYNIATRRKALKNPSEEYGKILEVVGRYSVHNAGISFSVKKQGETVADVRTLPNASTVDNIRSIFGNAVSRELIEIGCEDKTLAFKMNGYISNANYSVKKCIFLLFINHRLVESTSLRKAIETVYAAYLPKNTHPFLYLSLEISPQNVDVNVHPTKHEVHFLHEESILERVQQHIESKLLGSNSSRMYFTQTLLPGLAGPSGEMVKSTTSLTSSSTSGSSDKVYAHQMVRTDSREQKLDAFLQPLSKPLSSQPQAIVTEDKTDISSGRARQQDEEMLELPAPAEVAAKNQSLEGDTTKGTSEMSEKRGPTSSNPRKRHREDSDVEMVEDDSRKEMTAACTPRRRIINLTSVLSLQEEINEQGHEVLREMLHNHSFVGCVNPQWALAQHQTKLYLLNTTKLSEELFYQILIYDFANFGVLRLSEPAPLFDLAMLALDSPESGWTEEDGPKEGLAEYIVEFLKKKAEMLADYFSLEIDEEGNLIGLPLLIDNYVPPLEGLPIFILRLATEVNWDEEKECFESLSKECAMFYSIRKQYISEESTLSGQQSEVPGSIPNSWKWTVEHIVYKALRSHILPPKHFTEDGNILQLANLPDLYKVFERC | unable to observe CFP-PCNA co-localized YFP-hMLH1 foci | – | – | – | – | –
2 | YFP-hEXO1-C508X: COOH-terminally truncated version of YFP-hEXO1 (protein, UniProt Q9UQ84 1-507, looked up, fragment, N-terminal YFP tag) MGIQGLLQFIKEASEPIHVRKYKGQVVAVDTYCWLHKGAIACAEKLAKGEPTDRYVGFCMKFVNMLLSHGIKPILVFDGCTLPSKKEVERSRRERRQANLLKGKQLLREGKVSEARECFTRSINITHAMAHKVIKAARSQGVDCLVAPYEADAQLAYLNKAGIVQAIITEDSDLLAFGCKKVILKMDQFGNGLEIDQARLGMCRQLGDVFTEEKFRYMCILSGCDYLSSLRGIGLAKACKVLRLANNPDIVKVIKKIGHYLKMNITVPEDYINGFIRANNTFLYQLVFDPIKRKLIPLNAYEDDVDPETLSYAGQYVDDSIALQIALGNKDINTFEQIDDYNPDTAMPAHSRSHSWDDKTCQKSANVSSIWHRNYSPRPESGTVSDAPQLKENPSTVGVERVISTKGLNLPRKSSIVKRPRSAELSEDDLLSQYSLSFTKKTKKNSSEGNKSLSFSEVFVPDLVNGPTNKKSVSTPPRTRNKFATFLQRKNEESGAVVVPGTRSRFF | none of the variant proteins were able to form foci or co-localize with PCNA during S-phase | strictly nuclear | – | – | – | –
3 | YFP-hEXO1-S598X: COOH-terminally truncated version of YFP-hEXO1 (protein, UniProt Q9UQ84 1-597, looked up, fragment, N-terminal YFP tag) MGIQGLLQFIKEASEPIHVRKYKGQVVAVDTYCWLHKGAIACAEKLAKGEPTDRYVGFCMKFVNMLLSHGIKPILVFDGCTLPSKKEVERSRRERRQANLLKGKQLLREGKVSEARECFTRSINITHAMAHKVIKAARSQGVDCLVAPYEADAQLAYLNKAGIVQAIITEDSDLLAFGCKKVILKMDQFGNGLEIDQARLGMCRQLGDVFTEEKFRYMCILSGCDYLSSLRGIGLAKACKVLRLANNPDIVKVIKKIGHYLKMNITVPEDYINGFIRANNTFLYQLVFDPIKRKLIPLNAYEDDVDPETLSYAGQYVDDSIALQIALGNKDINTFEQIDDYNPDTAMPAHSRSHSWDDKTCQKSANVSSIWHRNYSPRPESGTVSDAPQLKENPSTVGVERVISTKGLNLPRKSSIVKRPRSAELSEDDLLSQYSLSFTKKTKKNSSEGNKSLSFSEVFVPDLVNGPTNKKSVSTPPRTRNKFATFLQRKNEESGAVVVPGTRSRFFCSSDSTDCVSNKVSIQPLDETAVTDKENNLHESEYGDQEGKRLVDTDVARNSSDDIPNNHIPGDHIPDKATVFTDEESYSFESSKFTRTI | none of the variant proteins were able to form foci or co-localize with PCNA during S-phase | strictly nuclear | – | – | – | –
4 | YFP-hEXO1-Q788A;L791A: PIP-box mutant of YFP-hEXO1 (protein, UniProt Q9UQ84 1-846, looked up, variant Q788A L791A, N-terminal YFP tag) Exonuclease 1: MGIQGLLQFIKEASEPIHVRKYKGQVVAVDTYCWLHKGAIACAEKLAKGEPTDRYVGFCMKFVNMLLSHGIKPILVFDGCTLPSKKEVERSRRERRQANLLKGKQLLREGKVSEARECFTRSINITHAMAHKVIKAARSQGVDCLVAPYEADAQLAYLNKAGIVQAIITEDSDLLAFGCKKVILKMDQFGNGLEIDQARLGMCRQLGDVFTEEKFRYMCILSGCDYLSSLRGIGLAKACKVLRLANNPDIVKVIKKIGHYLKMNITVPEDYINGFIRANNTFLYQLVFDPIKRKLIPLNAYEDDVDPETLSYAGQYVDDSIALQIALGNKDINTFEQIDDYNPDTAMPAHSRSHSWDDKTCQKSANVSSIWHRNYSPRPESGTVSDAPQLKENPSTVGVERVISTKGLNLPRKSSIVKRPRSAELSEDDLLSQYSLSFTKKTKKNSSEGNKSLSFSEVFVPDLVNGPTNKKSVSTPPRTRNKFATFLQRKNEESGAVVVPGTRSRFFCSSDSTDCVSNKVSIQPLDETAVTDKENNLHESEYGDQEGKRLVDTDVARNSSDDIPNNHIPGDHIPDKATVFTDEESYSFESSKFTRTISPPTLGTLRSCFSWSGGLGDFSRTPSPSPSTALQQFRRKSDSPTSLPENNMSDVSQLKSEESSDDESHPLREEACSSQSQESGEFSLQSSNASKLSQCSSKDSDSEESDCNIKLLDSQSDQTSKLRLSHFSKKDTPLRNKVPGLYKSSSADSLSTTKIKPLGPARASGLSKKPASIQKRKHHNAENKPGLAIKANELWKNFGFKKDSEKLPPCKKPLSPVRDNIQLTPEAEEDIFNKPECGRVQRAIFQ | unable to form nuclear foci and does not co-localize with PCNA, at any time point during S-phase | – | 22 | 8 | 18 | no adverse effects on S-phase distribution
5 | YFP-hEXO1-Q154A;Y157A: putative PIP-box substitution variant of YFP-hEXO1 (protein, UniProt Q9UQ84 1-846, looked up, variant Q154A Y157A, N-terminal YFP tag) Exonuclease 1: MGIQGLLQFIKEASEPIHVRKYKGQVVAVDTYCWLHKGAIACAEKLAKGEPTDRYVGFCMKFVNMLLSHGIKPILVFDGCTLPSKKEVERSRRERRQANLLKGKQLLREGKVSEARECFTRSINITHAMAHKVIKAARSQGVDCLVAPYEADAALAALNKAGIVQAIITEDSDLLAFGCKKVILKMDQFGNGLEIDQARLGMCRQLGDVFTEEKFRYMCILSGCDYLSSLRGIGLAKACKVLRLANNPDIVKVIKKIGHYLKMNITVPEDYINGFIRANNTFLYQLVFDPIKRKLIPLNAYEDDVDPETLSYAGQYVDDSIALQIALGNKDINTFEQIDDYNPDTAMPAHSRSHSWDDKTCQKSANVSSIWHRNYSPRPESGTVSDAPQLKENPSTVGVERVISTKGLNLPRKSSIVKRPRSAELSEDDLLSQYSLSFTKKTKKNSSEGNKSLSFSEVFVPDLVNGPTNKKSVSTPPRTRNKFATFLQRKNEESGAVVVPGTRSRFFCSSDSTDCVSNKVSIQPLDETAVTDKENNLHESEYGDQEGKRLVDTDVARNSSDDIPNNHIPGDHIPDKATVFTDEESYSFESSKFTRTISPPTLGTLRSCFSWSGGLGDFSRTPSPSPSTALQQFRRKSDSPTSLPENNMSDVSQLKSEESSDDESHPLREEACSSQSQESGEFSLQSSNASKLSQCSSKDSDSEESDCNIKLLDSQSDQTSKLRLSHFSKKDTPLRNKVPGLYKSSSADSLSTTKIKPLGPARASGLSKKPASIQKRKHHNAENKPGLQIKLNELWKNFGFKKDSEKLPPCKKPLSPVRDNIQLTPEAEEDIFNKPECGRVQRAIFQ | to some extent are able to form S-phase foci in co-localization with PCNA | – | 28 | 0 | 4 | unable to detect replication foci in late S-phase
6 | YFP-hEXO1-Q285A;F288A: putative PIP-box substitution variant of YFP-hEXO1 (protein, UniProt Q9UQ84 1-846, looked up, variant Q285A F288A, YFP tag) Exonuclease 1: MGIQGLLQFIKEASEPIHVRKYKGQVVAVDTYCWLHKGAIACAEKLAKGEPTDRYVGFCMKFVNMLLSHGIKPILVFDGCTLPSKKEVERSRRERRQANLLKGKQLLREGKVSEARECFTRSINITHAMAHKVIKAARSQGVDCLVAPYEADAQLAYLNKAGIVQAIITEDSDLLAFGCKKVILKMDQFGNGLEIDQARLGMCRQLGDVFTEEKFRYMCILSGCDYLSSLRGIGLAKACKVLRLANNPDIVKVIKKIGHYLKMNITVPEDYINGFIRANNTFLYALVADPIKRKLIPLNAYEDDVDPETLSYAGQYVDDSIALQIALGNKDINTFEQIDDYNPDTAMPAHSRSHSWDDKTCQKSANVSSIWHRNYSPRPESGTVSDAPQLKENPSTVGVERVISTKGLNLPRKSSIVKRPRSAELSEDDLLSQYSLSFTKKTKKNSSEGNKSLSFSEVFVPDLVNGPTNKKSVSTPPRTRNKFATFLQRKNEESGAVVVPGTRSRFFCSSDSTDCVSNKVSIQPLDETAVTDKENNLHESEYGDQEGKRLVDTDVARNSSDDIPNNHIPGDHIPDKATVFTDEESYSFESSKFTRTISPPTLGTLRSCFSWSGGLGDFSRTPSPSPSTALQQFRRKSDSPTSLPENNMSDVSQLKSEESSDDESHPLREEACSSQSQESGEFSLQSSNASKLSQCSSKDSDSEESDCNIKLLDSQSDQTSKLRLSHFSKKDTPLRNKVPGLYKSSSADSLSTTKIKPLGPARASGLSKKPASIQKRKHHNAENKPGLQIKLNELWKNFGFKKDSEKLPPCKKPLSPVRDNIQLTPEAEEDIFNKPECGRVQRAIFQ | to some extent are able to form S-phase foci in co-localization with PCNA | – | 34 | 0 | 0 | unable to detect replication foci in late S-phase
